HIV Env fusion: inhibitors of HIV Env-mediated cell fusion; HeLa-JRFL Env/CEM21 cell fusion, luciferase; inhibition, % at 12.3 µM; 1.1% of 360,000 active; AID 651610;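 active means mean replicate inhibition score of at least 50 and every replicate individually at or above 50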;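 further: 0% = plate neutral controls and 100% = maraviroc near 300 nM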
PGC1a acetyl inh: lowers PGC1a acetylation signal in U2OS cells | AlphaScreen anti-acetyl-lysine; with virally co-expressed GCN5 acetyltransferase | inhibition, % at 15.6 µM | 0.17% of 350,000 active;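 active means every replicate shows inhibition of at least 40%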;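 further: 0% = neutral control wells and 100% = positive control wells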
ERAP1 inh: inhibitors of human ERAP1 aminopeptidase. recombinant ERAP1, Leu-AMC fluorescence, 60 min. inhibition, % at 10.7 µM. 0.15% of 340,000 active. Q9NZ08;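 active means mean replicate inhibition of at least 30%, or all replicates individually reaching that 30% level; inactive means mean below 30% and not every replicate reaching it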;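 further: 0% = neutral control wells and 100% = L-leucinethiol positive control wells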
Target sequence (Q9NZ08 whole entry, looked up): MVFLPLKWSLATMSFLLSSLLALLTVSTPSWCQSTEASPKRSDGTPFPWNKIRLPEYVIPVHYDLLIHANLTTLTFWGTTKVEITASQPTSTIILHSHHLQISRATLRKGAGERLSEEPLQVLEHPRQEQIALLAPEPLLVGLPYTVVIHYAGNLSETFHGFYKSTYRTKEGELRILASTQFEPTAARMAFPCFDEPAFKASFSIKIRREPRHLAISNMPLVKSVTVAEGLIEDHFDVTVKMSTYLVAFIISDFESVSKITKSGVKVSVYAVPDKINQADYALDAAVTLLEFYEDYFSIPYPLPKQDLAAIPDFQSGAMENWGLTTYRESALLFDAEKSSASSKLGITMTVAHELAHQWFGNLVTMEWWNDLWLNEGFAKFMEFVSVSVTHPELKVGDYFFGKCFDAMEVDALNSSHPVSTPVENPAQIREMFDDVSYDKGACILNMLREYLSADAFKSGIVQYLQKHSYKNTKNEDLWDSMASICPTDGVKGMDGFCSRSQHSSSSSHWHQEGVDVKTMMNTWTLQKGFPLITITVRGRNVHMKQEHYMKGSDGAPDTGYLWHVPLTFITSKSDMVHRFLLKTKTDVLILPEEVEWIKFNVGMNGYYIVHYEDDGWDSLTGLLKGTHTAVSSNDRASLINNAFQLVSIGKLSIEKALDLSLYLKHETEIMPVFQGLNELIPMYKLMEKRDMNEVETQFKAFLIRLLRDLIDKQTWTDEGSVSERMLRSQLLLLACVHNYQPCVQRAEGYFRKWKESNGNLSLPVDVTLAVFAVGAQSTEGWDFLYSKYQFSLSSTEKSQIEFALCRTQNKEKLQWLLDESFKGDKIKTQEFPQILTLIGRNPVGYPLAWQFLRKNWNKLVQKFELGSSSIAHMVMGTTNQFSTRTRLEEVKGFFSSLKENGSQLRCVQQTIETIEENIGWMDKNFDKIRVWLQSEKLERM
Cneo AK release: causes C. neoformans cell lysis; adenylate kinase release luminescence, 4 h; normalised: neutral wells 0, clomiphene wells 100; lysis activity, % at 15 µM; 0.2% of 360,000 active; AID 651654;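 active means mean lysis activity across replicates of at least 80%, whatever share of replicates individually reach that level; inactive means mean lysis activity below 80%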
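Schedule: static 4 h at 37 °C with compound, 1 h detection; system: C. neoformans cells; benchmarks: Clomiphene as positive control; buffer or medium: fresh YPD medium; measure: luminescence rise reflecting yeast cell lysis; measured by: luminescent adenylate kinase detection reagent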
rRNA inh HTS: selective bacterial rRNA inhibition in E. coli; E. coli WT GFP vs humanized-ribosome RFP mutants, fluorescence, 24 h; active compounds read low; DMSO median 0, no signal -100; GFP signal change (wild-type ribosome), % (concentration not given with the values); 1.6% of 350,000 active; AID 720706;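 active means significant combined selectivity score with lowered wild-type GFP, culture density cut under 30%, mutant RFP and density less affected; inactive means any of these conditions unmet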
FGF22 binding: FGF22 (human) thermal shift binding; recombinant FGF22 thermal shift, SYPRO orange fluorescence; percent of sucrose octasulfate shift, DMSO zero; AID 651658; 1.5% of 340,000 active; Q9HCT0; activity (Tm shift, normalised), % at 9.99 µM;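 active means mean Tm shift, scaled 0 neutral to 100 positive control, at about 1.3% or above, every replicate too, limit read from the data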
Numbers without * were called inactive; i = inactive; · = not tested or not shown; [ ] = another dose, or the depositor's remark. In the library only some 3.5% were active in any assay of this set; here they are far more common.

SMILES	HIV Env fusion	PGC1a acetyl inh	ERAP1 inh	Cneo AK release	rRNA inh HTS	FGF22 binding
CC(C)CCN1CCN(Cc2nc3ccccc3s2)CC1CCO (stereo unspecified)	-21	9	-6	0	6	0
CC1(C)OC(=O)C2=C(C[C@@H](CCC(F)(F)F)O[C@H]2c2ccc(F)cc2)O1	-4	-6	-1	1	-6	0
Cc1cccc(-n2c(=O)cc(N3CCN(c4ccc(F)cc4)CC3)[nH]c2=O)c1	7	55*	-3	4	9	-1
Cc1cccc(-c2cc(N3CCCN(C)CC3)n3nccc3n2)c1	-4	1	1	5	5	0
Cc1cccn2c(=O)c(C=NCCO)c(Nc3ccc(Cl)cc3)nc12	-37	·	4	·	11	44*
COCCn1c(C)c(C)c2c(NCCc3ccccc3)ncnc21	-20	51*	1	-6	2	0
c1cc[n+](CCC[n+]2ccccc2)cc1	-11	7	110*	1	10	0
CCOc1ccc(-c2cc(CCCC(=O)Nc3cccc(OC)c3)no2)cc1	76*	·	2	0	-5	0
CCCn1cc(S(=O)(=O)c2ccc(Cl)cc2)c(=O)c2cc(OC)ccc21	12	-1	1	0	-28*	0
CCCCc1c(-c2ccccc2OC)ncn1Cc1ccc(-c2ccccc2)cc1	17	·	-1	·	-21	-1
COC(=O)c1ccccc1OCCOCCOc1cccc2ccc(C)nc12	16	·	-1	3	-28*	0
CC(C)(C)c1cc(NCCCn2ccnc2)n2ncc(-c3ccccc3)c2n1	-80	12	5	-15	-49*	0
N=C1S/C(=C\c2ccco2)C(=O)N1c1ccc2c(c1)OCO2	-5	-3	-18	1	-43*	0
COc1ccc2c(c1OC)C(=O)N(c1ccc(O)cc1)C2=O	-2	8	2	·	6	43*
Cc1ccc(S(=O)(=O)N2CCCCC2)cc1NC(=O)c1nn(C)c(=O)c2ccccc12	66*	·	-2	·	0	0
COc1cccc2c(=O)c3c(oc12)CCCC3	11	·	5	0	-8	0
Cc1ccc2[nH]c3c(=O)[nH]ncc3c2c1	66*	43	0	0	5	0
Cc1ccc(S(=O)(=O)N(C)C[C@@H]2Oc3cc(Br)ccc3S(=O)(=O)N([C@H](C)CO)C[C@@H]2C)cc1	63*[16.7 µM]	-18	-1	-3	-2	0
COc1cc(NC(=O)c2cccc(C)c2)c(OC)cc1NC(=O)CN1CCCCC1	11	-18	-7	·	-3	43*
C/C=C/c1cnc2c(c1)C(=O)N([C@H](C)CO)C[C@@H](C)[C@@H](CN(C)C(=O)C1CCCCC1)O2	-4[16.7 µM]	5	-2	95*	7	0
O=C(NCCOc1nc(N2CCCCC2)nc(N2CCOCC2)n1)Nc1ccccc1	·	0	·	-4	·	·
C#CCn1c(-c2cccs2)nc2ccccc21	-3	·	3	4	-14	43*
CC(C)N1C(=O)C2(OCCCO2)c2cc(Br)ccc21	4	17	-3	84*	5	0
S=c1[nH]c2cc(Cl)ccc2s1	·	12	0	·	-26*	0
COc1ccc(C(=O)C2CCCN(Cc3ccc4nonc4c3)C2)c(OC)c1 (stereo unspecified)	26	5	3	-3	-28*	43
SMILES	HIV Env fusion	PGC1a acetyl inh	ERAP1 inh	Cneo AK release	rRNA inh HTS	FGF22 binding
CC(=O)c1sc(NC(=O)c2ccccc2)nc1-c1ccccc1	-97	3	3	·	-20*	1
Cc1cc(OCC(=O)Nc2ccccc2N2CCCC2)ccc1C(C)C	38	·	1	1	3	0
c1ccc(Nc2c3c(nc4ccccc24)CCC3)cc1	7	·	0	·	-12	1
COc1ccc([C@H]2/C=C\CN(S(C)(=O)=O)[C@@H](C)C(=O)N2Cc2ccc(F)cc2)cc1	-10	-15	6	1	4	0
COc1ccc(C(CNC(=O)c2cccc(S(=O)(=O)N3CCc4ccccc43)c2)N(C)C)cc1 (stereo unspecified)	-21	-2	1	13	2	43*
CC1(CCc2ccccc2)NC(=O)N(CC(=O)Nc2ccc(OC(F)F)cc2)C1=O (stereo unspecified)	3	-4	0	-2	-29*	0
Cc1cc(C2=NNC(=NC3CC3)SC2)c(C)n1-c1ccccc1F	56*	·	-3	·	7	0
O=C1NC(=O)/C(=C/c2ccccc2Cl)N1	12	2	-2	-1	13	0
O=c1cnnc(SCc2ccc([N+](=O)[O-])cc2)[nH]1	-27	·	2	·	·	43*
CCCn1c(=S)[nH]c2sc3c(c2c1=O)CCCC3	-67	-1	-7	4	-1	0
Cc1nn(Cc2ccc(Cl)cc2)c(=O)n1N(C)c1ncc(C(F)(F)F)cc1Cl	·	-21	·	-1	·	·
COc1ccc(-c2nnc(-c3cccnc3)o2)cc1OC	-74	6	·	1	·	·
CCN1c2ccccc2-c2nc3ccccc3n2C1c1ccco1 (stereo unspecified)	55*	5	·	3	·	·
Cc1cc(OC(C)C(=O)NCc2cccnc2)c2c(C)c(C)c(=O)oc2c1 (stereo unspecified)	2	-7	1	6	17	0
Cc1ccc(-c2ccc3c(c2)O[C@@H](CN(C)Cc2cccnc2)[C@@H](C)CN([C@@H](C)CO)S3(=O)=O)cc1	10[16.7 µM]	-24	-1	13	-41	0
CC(=O)c1cccc(NC(=O)CSc2n[nH]c(=O)n2C2CC2)c1	12	-8	-4	-1	4	43*
CCN(CC)C(=O)[C@H]1CC(CC(=O)NCCc2ccccn2)C(=O)N2CCc3c([nH]c4ccccc34)[C@]12C (stereo partly specified)	6	·	1	0	24	43*
CCc1cc(CNC(=O)CC2C(=O)NCCN2Cc2cccc(OC)c2)on1 (stereo unspecified)	17	·	-3	·	16	44*
Cc1sc(N/N=C/c2ccco2)nc1-c1ccccc1	-31	5	1	·	-14	44*
CN(C(=O)c1ccc(NC(=O)Cc2ccc(NC(=O)C3CCCN(C(=O)CCc4ccccc4)C3)cc2)cc1)C1CC1 (stereo unspecified)	56*	·	1	0	-8	1

Screening data from PubChem BioAssay.
